S1P1 ag-PAM: S1P1 agonists and agonism potentiators, primary screen, cell-based, primary and confirmation screens, CRE-bla reporter | activation, % at 9.5 µM | S1P1 CRE-bla cells, forskolin, beta-lactamase FRET, potentiator mode; S1P1 agonist co-added at EC20, 2 nM; 100% = saturating reference agonist, 0% = basal | 56,000 tested, 0.57% active | Sphingosine 1-phosphate receptor 1 (Homo sapiens), P21453;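 active means activation above a cutoff set at the mean activation of all tested compounds plus 3 SD, cut at about 54% in these data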;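 further: forskolin at 4 µM as EC80 and the EC20 agonist is SEW2871; 100% = SEW2871 at its EC100 plus forskolin at EC80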
Target sequence (P21453 whole entry, looked up): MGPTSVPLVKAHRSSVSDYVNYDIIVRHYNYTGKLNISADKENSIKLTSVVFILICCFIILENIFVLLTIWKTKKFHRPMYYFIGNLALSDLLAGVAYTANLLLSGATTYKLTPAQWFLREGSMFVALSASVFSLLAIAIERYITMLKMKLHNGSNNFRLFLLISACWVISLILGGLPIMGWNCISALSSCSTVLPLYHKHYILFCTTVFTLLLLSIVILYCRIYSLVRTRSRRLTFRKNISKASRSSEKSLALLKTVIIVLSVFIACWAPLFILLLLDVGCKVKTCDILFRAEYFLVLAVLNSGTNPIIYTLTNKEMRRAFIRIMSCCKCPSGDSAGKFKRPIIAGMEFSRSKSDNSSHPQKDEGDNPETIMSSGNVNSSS
S1P3 ag: human S1P3 receptor agonists, primary screen, cell-based, primary and confirmation, NFAT-BLA reporter; Sphingosine 1-phosphate receptor 3 (Homo sapiens), Q99500; S1P3 NFAT-BLA reporter cells, agonism, FRET ratio; relative to 1 µM S1P, basal subtracted; activation, % at 4.5 µM; 60,000 tested, 0.1% active;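 active means activation above the screen-wide mean plus 3 SD, cut at about 4.5% in these data, passing the limit was not always enough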
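Measure – % activation relative to 1 µM S1P (100%), per plate · System – stable CHO line with human S1P3, Gα16, NFAT-BLA reporter · Timing – cells plated overnight, compound 4 h 37 °C, substrate 2 h RT · Technique – fluorescent BLA substrate, ex 405 nm, em 460/535 nm ratio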
5-HT1A blocker: human 5-HT1a receptor antagonists, primary screen, cell-based, CHO, Ga15 NFAT-bla reporter | 5-hydroxytryptamine receptor 1A (Homo sapiens), P08908 | CHO 5-HT1a Ga15 NFAT-bla reporter, antagonist mode | 62,000 tested, 0.68% active | AID 612, 2007 | inhibition, % at 10 µM;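 active means inhibition above the mean of all tested compounds plus 3 SD, cut at about 43% in these data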;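 further: receptor stimulated by 5-CT agonist at 100 nM near EC80; beta-lactamase reporter measured by ratiometric fluorescence of a cleavable substrate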
HTR1E agonist: 5-HT1E receptor agonists, primary screen, cell-based, HTS | 5-hydroxytryptamine receptor 1E (Homo sapiens), P28566 | CHO 5-HT1E Ga15 NFAT-bla reporter, FRET; 0% DMSO wells, 100% control agonist wells | activation, % at 6 µM | 65,000 tested, 0.69% active;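 active means activation above a set limit, the screen-wide mean activation plus 3 SD, cut at about 8.5% in these data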;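 further: 100% = positive control agonist at 1 µM giving full maximal response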
5HT1a ag: human 5-HT1a receptor agonists, primary screen, cell-based, CHO, Ga15 NFAT-bla reporter. 5-hydroxytryptamine receptor 1A (Homo sapiens), P08908. CHO 5-HT1a Ga15 NFAT-bla reporter, FRET ratio; 0% basal, 100% maximal reference agonist. activation, % at 10 µM. 65,000 tested, 0.56% active. AID 567, 2006;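 active means activation above the screen-wide mean activation plus 3 SD, cut at about 19% in these data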;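 further: 0% = DMSO wells and 100% = 5-CT at EC100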
HTR1E antagonist: 5-HT1E receptor antagonists, primary screen, cell-based, HTS. 5-hydroxytryptamine receptor 1E (Homo sapiens), P28566. CHO 5-HT1E Ga15 NFAT-bla reporter, FRET, antagonist. inhibition, % at 6 µM. 65,000 tested, 0.99% active;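 active means inhibition above a set limit, the mean inhibition across every tested compound plus 3 SD, cut at about 29% in these data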;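 further: signal is the 460 over 535 nm emission ratio of beta-lactamase substrate; 0% = agonist plus DMSO wells and 100% = wells without agonist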
An asterisk follows results filed as active; x = no result given. Shown are actives, neighbours in structure and some others; about 3% of the full set was active somewhere.

SMILES	S1P1 ag-PAM	S1P3 ag	5-HT1A blocker	HTR1E agonist	5HT1a ag	HTR1E antagonist
O=C(c1ccc(N2CN(C(=O)c3ccco3)c3nc4ccccc4nc32)cc1)N1CCOCC1	22	0	-23	1	5	-5
Cc1ccc(-c2nnc(SCC(=O)Nc3ccccc3F)o2)cc1	-4	0	5	0	-2	-3
CN1CCc2c(sc3c2c(=O)n(-c2ccccc2)c2nnc(SCc4ccc(Cl)cc4)n32)C1	-1	0	-12	1	-2	8
COCCn1c(SCC(N)=O)nc2c(c1=O)SC(C)C2 (stereo not given)	-1	0	-21	0	-3	-8
CCOC(=O)CCc1nn(C)c(=O)c2ccccc12	x	x	-4	0	1	40*
CCOC(=O)C(C)c1nn(C)c(=O)c2ccccc12 (stereo not given)	x	-1	1	0	0	4
Cc1nn(-c2ccccc2)c(Cl)c1C(=O)N1CCN(c2ncnc3c2cnn3-c2ccccc2)CC1	28	-1	63*	-1	0	56*
O=C(OC1CCOC1=O)c1ccc2ncsc2c1 (stereo not given)	1	1	1	0	-2	-2
O=C(COC(=O)c1ccccc1S(=O)(=O)N1CCCCC1)NCC(F)(F)F	12	1	12	-1	-5	29*
COCC(C)NS(=O)(=O)c1ccc(OC)cc1 (stereo not given)	-3	0	-6	1	-3	4
Cc1nn(-c2ccccc2)c(C)c1NS(=O)(=O)c1ccccc1	-22	0	10	-1	-1	36*
N#Cc1c(-c2cccs2)cc(-c2ccccn2)nc1N	-52	0	5	2	6	43*
O=C1N(CN2CCC3(CC2)OCCO3)c2ccccc2C12OCCCO2	-7	0	-10	0	-3	0
Cc1cccc(Nc2nc(N)nc(CN3CCC(C)CC3)n2)c1C	x	-1	16	0	-2	12
c1ccc(-c2nc(NC3CC3)nc(-n3ccnc3)n2)cc1	-11	0	29	2	0	29*
COC(=O)c1ccc(OCC2c3cc(OC)c(OC)cc3CCN2C(=O)c2ccco2)cc1 (stereo not given)	x	x	23	0	3	36*
Cc1ccc(-c2nc(NC(=O)CSc3nnnn3-c3ccccc3)ns2)cc1	-62	-1	50*	0	2	-15
COc1cccc(OCCN2CCN(c3ncnc4c3cnn4-c3ccccc3)CC2)c1	-1	-4	x	0	6	-10
COc1cc(C(=O)N2CCN=C2c2ccccc2)cc(OC)c1OC	-8	-2	14	-1	-2	21
CN(C)S(=O)(=O)c1ccc(S(=O)(=O)N(Cc2ccco2)Cc2ccccc2Cl)cc1	9	-2	22	-1	-2	32*
Cc1ccc(NC(=O)CC2Nc3ccccc3NC2=O)cc1Cl (stereo not given)	-82	5.9*	-15	14*	34*	11
O=C(NCc1ccco1)c1cnccn1	-21	-1	13	0	-3	6
COc1ccc2[nH]c(O)c(NC(C)=O)c2c1	5	-1	-3	13*	-1	5
O=C(CN1CCC(NC(=O)c2cccc(F)c2)CC1)NCc1ccccc1F	x	x	-7	-2	27*	5
Cc1cccc(NC(=O)CN2C(=O)COc3ccc(Cl)cc32)c1C	-14	0	36	-1	-3	7
CCn1c(Cc2c(C)[nH]c3ccccc23)nnc1SCC(N)=O	-28	0	-2	0	-3	-5

High-throughput results: PubChem, The Scripps Research Institute Molecular Screening Center
